The text below walks through data of ChEMBL document CHEMBL1154829, “Iridoids from Fraxinus excelsior with adipocyte differentiation-inhibitory and PPARalpha activation activity” (2010).

As usually defined, the inhibition is the relative decrease from the control value, in per cent.

Structures are written as SMILES. Activity calls are given as the source filed them. The rule behind the calls is not given here.

Assay [1] has as its system 3T3-L1. The assay is described as follows: Inhibition of adipocyte differentiation in mouse 3T3L1 cells assessed as inhibition of 2 deoxy-D[3H]glucose uptake at 0.05 mg/ml […] by scintillation counter relative to control. It is filed as functional.
Assay [2] has as its system 3T3-L1. The assay is described as follows: Inhibition of adipocyte differentiation in mouse 3T3L1 cells assessed as inhibition of 2 deoxy-D[3H]glucose uptake at 0.1 mg/ml […] by scintillation counter relative to control. It is filed as functional.
Assay [3] relates to 3T3-L1. Briefly: Inhibition of adipocyte differentiation in mouse 3T3L1 cells assessed as inhibition of 2 deoxy-D[3H]glucose uptake at 0.01 mg/ml […] by scintillation counter relative to control. In kind it is functional.
Assay [4] relates to 3T3-L1. Briefly: Inhibition of adipocyte differentiation in mouse 3T3L1 cells assessed as inhibition of 2 deoxy-D[3H]glucose uptake at 0.5 mg/ml after 15 mins by scintillation counter relative to control. It is filed as functional.
In assay [5] the test system is 3T3-L1. Briefly: Inhibition of adipocyte differentiation in mouse 3T3L1 cells assessed as inhibition of 2 deoxy-D[3H]glucose uptake at 0.2 mg/ml […] by scintillation counter relative to control. It is filed as functional.
For assay [6], the system named is 3T3-L1. Briefly: Inhibition of adipocyte differentiation in mouse 3T3L1 cells assessed as inhibition of 2 deoxy-D[3H]glucose uptake at 1 mg/ml […] by scintillation counter relative to control. It is filed as functional.
Assay [7] deals with T1, Peroxisome proliferator-activated receptor alpha (Homo sapiens) (UniProt Q07869).
T1 sequence (whole entry): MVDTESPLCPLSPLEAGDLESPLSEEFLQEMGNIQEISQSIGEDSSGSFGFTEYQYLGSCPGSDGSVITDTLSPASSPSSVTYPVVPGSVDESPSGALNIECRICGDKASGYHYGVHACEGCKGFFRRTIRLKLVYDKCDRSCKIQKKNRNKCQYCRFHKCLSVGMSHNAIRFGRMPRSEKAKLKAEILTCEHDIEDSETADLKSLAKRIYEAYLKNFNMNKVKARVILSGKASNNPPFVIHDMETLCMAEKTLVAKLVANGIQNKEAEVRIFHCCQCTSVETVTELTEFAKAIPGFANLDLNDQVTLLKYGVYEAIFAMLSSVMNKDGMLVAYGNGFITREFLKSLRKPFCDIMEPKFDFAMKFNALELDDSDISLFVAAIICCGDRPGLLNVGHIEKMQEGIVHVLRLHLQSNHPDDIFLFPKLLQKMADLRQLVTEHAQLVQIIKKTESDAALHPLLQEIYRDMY
Briefly: Activation of PPARalpha transfected into HEK cells at 100 uM by luciferase assay. In kind it is cell-based. Particulars: HEK293. The method in brief: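 HEK cells in DMEM with 10% FBS, 1% penicillin-streptomycin and 2 mM L-glutamine at 37 °C, 5% CO2. Seeded at 80 000/well 24 h before PEI transfection (1 µg plasmid, 4 h). Compounds dissolved in DMSO and added in supplemented DMEM for 48 h. Lysate luciferase read by luminometer, normalized to β-gal, relative to DMSO control. Three independent runs; mean ± SD.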

Assay [8] concerns the target T2, Solute carrier family 2, facilitated glucose transporter member 4 (Homo sapiens) (UniProt P14672).
T2 sequence (whole entry): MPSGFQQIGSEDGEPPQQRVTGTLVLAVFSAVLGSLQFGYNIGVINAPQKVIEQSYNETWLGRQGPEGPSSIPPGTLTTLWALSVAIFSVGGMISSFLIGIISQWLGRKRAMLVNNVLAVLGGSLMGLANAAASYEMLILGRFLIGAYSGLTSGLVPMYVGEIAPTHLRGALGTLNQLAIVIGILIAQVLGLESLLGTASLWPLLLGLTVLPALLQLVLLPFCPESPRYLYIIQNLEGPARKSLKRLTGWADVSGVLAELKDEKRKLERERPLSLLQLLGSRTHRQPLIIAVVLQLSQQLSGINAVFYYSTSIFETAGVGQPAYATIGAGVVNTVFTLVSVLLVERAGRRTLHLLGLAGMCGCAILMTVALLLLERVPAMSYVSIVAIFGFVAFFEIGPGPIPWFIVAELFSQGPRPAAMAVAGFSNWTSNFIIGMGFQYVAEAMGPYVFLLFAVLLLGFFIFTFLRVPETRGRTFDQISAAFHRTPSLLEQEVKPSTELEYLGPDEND
The assay is described as follows: Stimulation of GLUT4 glucose transport.

As to `C/C=C1/[C@H](O[C@@H]2O[C@H](CO)[C@@H](O)[C@H](O[C@@H]3O[C@H](CO)[C@@H](O)[C@H](O)[C@H]3O)[C@H]2O)OC=C(C(=O)OC)[C@H]1CC(=O)Oc1ccc(CCO)cc1`, the inhibition at 50 µg/mL in the assay on 3T3-L1 [1] was -17.1%. Moreover, the inhibition at 100 µg/mL with 3T3-L1 [2] was -49.7%. Besides, the inhibition at 10 µg/mL with 3T3-L1 [3] turned out to be 77.6%.

Regarding `C/C=C1/[C@H](O[C@@H]2O[C@H](CO[C@@H]3O[C@H](CO)[C@@H](O)[C@H](O)[C@H]3O)[C@@H](O)[C@H](O)[C@H]2O)OC=C(C(=O)OC)[C@H]1CC(=O)OCCc1ccc(O)cc1` [EXCELSIDE B], in the assay with 3T3-L1 [4], the inhibition at 500 µg/mL was -22.7%. In the assay on 3T3-L1 [5], the inhibition at 200 µg/mL was -30.8%. For the same molecule, the inhibition at 1000 µg/mL in the assay on 3T3-L1 [6] was -24.3%. Further, the inhibition at 50 µg/mL in the assay with 3T3-L1 [1] is -16.7%. In assay [7], the Activity worked out at 24.8%. Moreover, in assay [8], the activation entry is “inactive”.

For `C/C=C1\[C@H](O[C@@H]2O[C@H](CO)[C@@H](O)[C@H](O)[C@H]2O)OC=C(C(=O)OC)[C@H]1CC(=O)O`, the inhibition at 50 µg/mL in the assay on 3T3-L1 [1] is -34.8%. Moreover, the inhibition at 100 µg/mL in the assay with 3T3-L1 [2] was -85.2%. The inhibition at 10 µg/mL in the assay on 3T3-L1 [3] is -7.9%. Besides, the activation result in assay [8] is “inactive”.

Consider `C/C=C1\C(CC(=O)OC[C@H]2O[C@@H](OCCc3ccc(O)cc3)[C@H](O)[C@@H](O)[C@@H]2O)C(C(=O)OC)=CO[C@H]1O[C@@H]1O[C@H](CO)[C@@H](O)[C@H](O)[C@H]1O` (stereo partly drawn) [NUZHENIDE], for which the inhibition at 500 µg/mL in the assay with 3T3-L1 [4] is -27.9%. The inhibition at 200 µg/mL with 3T3-L1 [5] is -28.3%. In the assay with 3T3-L1 [6], the inhibition at 1000 µg/mL is -38.2%. The inhibition at 50 µg/mL in the assay on 3T3-L1 [1] was -15.2%. The same molecule showed an Activity in assay [7] of 12.2%. Moreover, the activation entry in assay [8] was “inactive”.

Turning to `C/C=C1/[C@H](O[C@@H]2O[C@H](CO[C@@H]3O[C@H](CO)[C@@H](O)[C@H](O)[C@H]3O)[C@@H](O)[C@H](O)[C@H]2O)OC=C(C(=O)OC)[C@H]1CC(=O)OC` [EXCELSIDE A], the inhibition at 50 µg/mL in the assay with 3T3-L1 [1] was 30.9%. Further, the inhibition at 100 µg/mL with 3T3-L1 [2] is -16.6%. Further, the inhibition at 10 µg/mL in the assay with 3T3-L1 [3] worked out at 102%. Besides, the activation entry in assay [8] was “inactive”.

For `O=C(O)C1CN2C(N1)[C@H](O)[C@@H](O)[C@H](O)[C@H]2CO` (stereo partly drawn), the inhibition at 500 µg/mL in the assay with 3T3-L1 [4] was -10.4%. Moreover, the inhibition at 200 µg/mL in the assay on 3T3-L1 [5] is -8.3%. The inhibition at 1000 µg/mL with 3T3-L1 [6] is -2.1%. The inhibition at 50 µg/mL with 3T3-L1 [1] is 2.3%. This molecule returned an Activity in assay [7] of 21%. The activation entry in assay [8] was “inactive”.

In the case of `C/C=C1\[C@H](O[C@@H]2O[C@H](CO)[C@@H](O)[C@H](O)[C@H]2O)OC=C(C(=O)OC)[C@H]1CC(=O)OC` [OLEOSIDE DIMETHYL ESTER], in the assay on 3T3-L1 [1], the inhibition at 50 µg/mL is -7.3%. Moreover, the Activity in assay [7] is 27.9%. In the assay with 3T3-L1 [2], the inhibition at 100 µg/mL is -81%. The inhibition at 10 µg/mL with 3T3-L1 [3] stood at 78.2%. Moreover, the activation result in assay [8] was “inactive”.

As to `C/C=C1/[C@H](O[C@@H]2O[C@H](CO)[C@@H](O)[C@H](O)[C@H]2O)OC=C(C(=O)OC)[C@H]1CC(=O)OCCc1ccc(O)cc1` [LIGSTROSIDE], in the assay with 3T3-L1 [1], the inhibition at 50 µg/mL was -76.4%. Further, the inhibition at 100 µg/mL in the assay on 3T3-L1 [2] is -9.8%. The inhibition at 10 µg/mL in the assay with 3T3-L1 [3] was -9.3%. In addition, the activation entry in assay [8] was “inactive”.
